Assay results taken from article PMC4371781 (Biochemistry, 2015).
Where a SMILES comes first, the peptide text is derived from it. Primed or numbered codes have the meaning given here. The star is where a group is joined. FITC = O=C1OC2(c3ccc(O)cc3Oc3cc(O)ccc32)c2ccc(NC(=S)*)cc21; FITC′ = fluorescein; Ahx = NCCCCCC(=O)O

How the values were obtained:
[1] = target: T1, RbAB (pocket domain of Rb) (Homo sapiens, UniProt P06400, A635F/DEL582-633/S634E); experiment: NMR-monitored titration, 1H–15N HSQC of 15N-labeled RIZ constructs with RbAB; type: binding; settings: for residues most affected by RbAB binding (loss of HSQC peak volume): 1H–15N HSQC, PBS pH 7.5, 2.5 mM DTT, 25 °C
T1 sequence (P06400 with tags, fused parts or gaps DEL582-633/S634E/A635F limits assumed): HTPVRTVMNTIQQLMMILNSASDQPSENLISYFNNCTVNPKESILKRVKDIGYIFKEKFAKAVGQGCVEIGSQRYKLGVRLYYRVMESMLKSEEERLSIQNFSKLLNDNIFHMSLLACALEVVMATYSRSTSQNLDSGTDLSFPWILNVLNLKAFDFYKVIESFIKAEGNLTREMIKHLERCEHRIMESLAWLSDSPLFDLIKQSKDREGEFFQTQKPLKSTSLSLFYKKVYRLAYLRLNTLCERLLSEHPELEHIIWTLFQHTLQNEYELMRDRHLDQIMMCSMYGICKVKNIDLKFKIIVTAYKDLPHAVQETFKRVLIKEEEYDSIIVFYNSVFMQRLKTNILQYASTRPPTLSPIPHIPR

[2] = target: T1, RbAB (pocket domain of Rb); experiment: Competition-based ITC; type: binding
Outline: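 RbAB (Rb residues 372–581 and 636–787 joined by an EF linker, GS N-terminus) was expressed as a GST fusion in E. coli and thrombin-cleaved. At 25 °C in 20 mM Tris pH 7.5, 140 mM NaCl and 2 mM β-mercaptoethanol, the RIZ 297–341 fragment (1154 or 984 μM) was titrated into RbAB (20 or 9 μM). RbAB was pre-mixed with excess competitor: 650 μM FITC-RIZ(254–267) or 459 μM RIZ 197–269 fragment. Kd was derived from the apparent association constant with a competition equation.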

[3] = target: T1, RbAB (pocket domain of Rb); experiment: Fluorescence anisotropy, direct binding assay
Outline: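 Assays ran in PBS pH 7.5 with 2.5 mM DTT. Labelled peptide was held constant while RbAB was varied: 0.33 μM FITC-RIZ(254–267) at 25 °C, or 0.40 μM FITC-RIZ(309–319) at 20 °C. FITC was attached at the N-terminus via an aminohexanoyl spacer, with amidated C-termini. TCSPC steady-state anisotropy was corrected with a bound/free quantum-yield ratio (0.65 μM peptide ± 32.5 μM RbAB). Kd was fitted by nonlinear least squares with 95% confidence intervals.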

[4] = target: HDAC1 LXCXE-like sequence LXCXE-like sequence (Homo sapiens) (UniProt Q13547); settings: cited from earlier work
[5] = target: T2, AR-N (N-terminal part of the acidic region of RIZ, residues 197-269) (human, UniProt Q13029 197-269); experiment: ITC
T2 sequence: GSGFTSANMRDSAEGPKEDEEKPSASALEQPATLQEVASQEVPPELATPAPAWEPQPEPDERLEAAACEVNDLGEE

[6] = target: T2, AR-N (N-terminal part of the acidic …); experiment: fluorescence polarisation
[7] = target: T3, FITC-RIZ(254-267) (human); experiment: fluorescence polarisation
T3 peptide: {FITC′-Ahx}-ERLEAAACEVNDLG-NH2

[8] = target: T4, FITC-RIZ(309-319) (human, SMILES …); experiment: fluorescence polarisation
T4 peptide: {FITC-Ahx}-EIRCDEKPEDL-NH2

[9] = NMR structural characterization of AR; type: physicochemical
[10] = target: T1, RbAB (pocket domain of Rb); experiment: Isothermal titration calorimetry, direct binding of RbAB
Outline: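 RbAB (GST-fusion from E. coli, thrombin-cleaved) was injected stepwise into the cell at 25 °C in 20 mM Tris pH 7.5, 140 mM NaCl and 2 mM β-mercaptoethanol. Titrations were 486 μM RbAB into 28 μM full acidic region (AR), and 524 μM RbAB into 39 μM RIZ 197–269 or 48 μM RIZ 297–341 fragment. Heats of binding were recorded and fitted to a single-binding-site model.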

[11] = from 13Cα, 13Cβ, 1Hα chemical shifts, PBS pH 7.5, 25 °C

**Q.** With “EIRCDEKPEDL [peptide containing the IRCDE motif]” as the molecule, how does the “effect of competitor peptide on AR signals in presence of RbAB” value ([1]; 86 μM 15N-labeled AR, ~2-fold molar excess RbAB, 34-fold molar excess of RIZ(309–319) peptide, PBS pH 7.5, 25 °C) read?
**A.** Its value is “the intensity of all AR signals was restored”.

**Q.** With `CC(C)C[C@H](NC(=O)[C@H](CC(=O)O)NC(=O)[C@H](CC(N)=O)NC(=O)[C@@H](NC(=O)[C@H](CCC(=O)O)NC(=O)[C@H](CS)NC(=O)[C@H](C)NC(=O)[C@H](C)NC(=O)[C@H](C)NC(=O)[C@H](CCC(=O)O)NC(=O)[C@H](CC(C)C)NC(=O)[C@H](CCCNC(=N)N)NC(=O)[C@H](CCC(=O)O)NC(=O)CCCCCNC(=S)Nc1ccc2c(c1)C(=O)OC21c2ccc(O)cc2Oc2cc(O)ccc21)C(C)C)C(=O)NCC(N)=O` [FITC-RIZ(254–267)] ({FITC-Ahx}-ERLEAAACEVNDLG-NH2) as the molecule, how does the Kd [2] read?
**A.** Its Kd is 70 ± 10 µM.

**Q.** And the Kd [3]?
**A.** The Kd was about 170 µM.

**Q.** For `CC[C@H](C)[C@H](NC(=O)[C@H](CCC(=O)O)NC(=O)CCCCCNC(=S)Nc1ccc2c(c1)C(=O)OC21c2ccc(O)cc2Oc2cc(O)ccc21)C(=O)N[C@@H](CCCNC(=N)N)C(=O)N[C@@H](CS)C(=O)N[C@@H](CC(=O)O)C(=O)N[C@@H](CCC(=O)O)C(=O)N[C@@H](CCCCN)C(=O)N1CCC[C@H]1C(=O)N[C@@H](CCC(=O)O)C(=O)N[C@@H](CC(=O)O)C(=O)N[C@@H](CC(C)C)C(N)=O` [FITC-RIZ(309–319)] ({FITC-Ahx}-EIRCDEKPEDL-NH2), which Kd [3] is on record?
**A.** The Kd was about 0.36 µM.

**Q.** With “Rb pocket domain pocket domain (from UniProt P06400)” as the molecule, how does the Kd [4] read?
**A.** Its Kd is 10 µM.

B1: RbAB (pocket domain of the retinoblastoma protein, cyclin boxes A and B joined by a two-residue linker) (domain or fragment, human)
chain: GSHTPVRTVMNTIQQLMMILNSASDQPSENLISYFNNCTVNPKESILKRVKDIGYIFKEKFAKAVGQGCVEIGSQRYKLGVRLYYRVMESMLKSEEERLSIQNFSKLLNDNIFHMSLLACALEVVMATYSRSTSQNLDSGTDLSFPWILNVLNLKAFDFYKVIESFIKAEGNLTREMIKHLERCEHRIMESLAWLSDSPLFDLIKQSKDREGEFFQTQKPLKSTSLSLFYKKVYRLAYLRLNTLCERLLSEHPELEHIIWTLFQHTLQNEYELMRDRHLDQIMMCSMYGICKVKNIDLKFKIIVTAYKDLPHAVQETFKRVLIKEEEYDSIIVFYNSVFMQRLKTNILQYASTRPPTLSPIPHIPR
**Q.** For B1, which Kd [5] is on record?
**A.** Its Kd is 45 ± 20 µM.

**Q.** What about the Kd [6] of the same molecule?
**A.** Its Kd is 90 µM.

**Q.** What about the Kd [7] of the same molecule?
**A.** The Kd was 170 µM.

**Q.** And the Kd [8]?
**A.** The Kd was 0.36 µM.

B2: AR: recombinant AR protein, residues 197–341 of human RIZ (FTSA⋯TPAM) preceded by four extraneous amino acids (GSPE) (protein)
chain: GSPEFTSANMRDSAEGPKEDEEKPSASALEQPATLQEVASQEVPPELATPAPAWEPQPEPDERLEAAACEVNDLGEEEEEEEEEDEEEEEDDDDDELEDEGEEEASMPNENSVKEPEIRCDEKPEDLLEEPKTTSEETLEDCSEVTPAM
modifications: left off: GST, end not stated, cleaved
**Q.** Which “structural state in solution” value ([9]; NMR, PBS pH 7.5, 2.5 mM DTT, 25 °C) does the source give for B2 here?
**A.** The value was “consistent with AR being intrinsically disordered”.

**Q.** And the “SSP scores: virtually no residues higher than” value [9, 11]?
**A.** Its value is at most 0.2.

**Q.** And the “SSP scores: virtually no residues lower than” value [9, 11]?
**A.** The value was at least −0.2.

**Q.** And the “affinity for pocket domain of Rb (in words)” value ([10]; purified components, ITC and fluorescence anisotropy)?
**A.** The value was “submicromolar affinity”.

**Q.** And the “residues most affected by RbAB binding (loss of HSQC peak volume)” value [1]?
**A.** Its value is “Residues 306–322 ([…]) were the most affected by RbAB binding”.

**Q.** And the “exchange between free and bound forms with RbAB” value ([1]; 15N-labeled AR, increasing RbAB, PBS pH 7.5, 25 °C)?
**A.** The value was “consistent with exchange between the free and bound forms on an intermediate time scale”.

**Q.** And the “specificity of binding to RbAB” value ([1]; displacement by large excess of peptide containing IRCDE motif)?
**A.** The value was “AR binding to RbAB is specific”.

B3: AR-N: recombinant protein, residues 197–269 (FTSA⋯LGEE) of RIZ preceded by three extraneous amino acids (GSG) (protein)
chain: T2 sequence
modifications: left off: GST, N-terminal, cleaved
**Q.** Which “heat/enthalpy of binding to RbAB (in words)” value ([10]; ITC, 25 °C, Tris pH 7.5) does the source give for B3 here?
**A.** The value was “little or no heat is released”.

**Q.** And the “residues most affected by RbAB binding (loss of HSQC peak volume)” value [1]?
**A.** Its value is “Residues 255–267 in AR-N”.
